# System: DU-145 prostate carcinoma cells
# Assay: MTT cell viability assay
# Format: cell-based
# Details: 24 h
# Method in brief: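 DU-145 prostate carcinoma cells grown at 37 °C, 5% CO2, then seeded at 1.5 × 10^5 cells per well. Test compound dilution series (10–500 μg/mL) prepared in RPMI-1640 and applied for 24 h; viability read by MTT, expressed as IC50. Elevated-Zn2+ conditions: medium adjusted with 50 μM ZnCl2. DTNB conditions: cells preincubated 1 h in RPMI-1640 with 2.5 mM DTNB, and dilution series supplemented with 1 mM DTNB during the 24 h exposure.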
Substance,"cytotoxicity against DU-145 cells (in words) (elevated Zn2+ (50 μM ZnCl2), no DTNB)",cytotoxicity against DU-145 cells (in words) (normal Zn2+ conditions (no ZnCl2 added)),cytotoxicity against DU-145 cells (in words) (Zn2+ condition not stated)
(GHHPG)2,No activity,No activity,
H2N-EAEAEA-SS-(Ac)CAhxGHHPHGHHPH-amide (disulfide) [(EA)3-thiol],,,no activity

# — publication PMC7081261 (ACS Omega, 2020)
